Reference: ChEMBL document CHEMBL1833921, “Synthesis and biological evaluation of phenstatin metabolites” (Bioorg Med Chem, 2011)

What was measured:
OVCAR-5 = assay: Cytotoxicity against human OVCAR5 cells after 48 hrs by sulforhodamine B assay; assay type: functional; conditions: OVCAR-5, 48 h
MDA-MB-435 = assay: Cytotoxicity against human MDA-MB-435 cells after 48 hrs by sulforhodamine B assay; assay type: functional; conditions: MDA-MB-435, 48 h
RXF 393 = assay: Cytotoxicity against human RXF393 cells after 48 hrs by sulforhodamine B assay; assay type: functional; conditions: RXF 393, 48 h
OVCAR-3 = assay: Cytotoxicity against human OVCAR3 cells after 48 hrs by sulforhodamine B assay; assay type: functional; conditions: OVCAR-3, 48 h
DU-145 = assay: Cytotoxicity against human DU145 cells after 48 hrs by sulforhodamine B assay; assay type: functional; conditions: DU-145, 48 h
M14 = assay: Cytotoxicity against human M14 cells after 48 hrs by sulforhodamine B assay; assay type: functional; conditions: M14, 48 h
UACC-62 = assay: Cytotoxicity against human UACC62 cells after 48 hrs by sulforhodamine B assay; assay type: functional; conditions: UACC-62, 48 h
SN12C = assay: Cytotoxicity against human SN12C cells after 48 hrs by sulforhodamine B assay; assay type: functional
SK-OV-3 = assay: Cytotoxicity against human SKOV3 cells after 48 hrs by sulforhodamine B assay; assay type: functional; conditions: SK-OV-3, 48 h
A498 = assay: Cytotoxicity against human A498 cells after 48 hrs by sulforhodamine B assay; assay type: functional; conditions: A498, 48 h
CCRF-CEM = assay: Cytotoxicity against human CCRF-CEM cells after 48 hrs by sulforhodamine B assay; assay type: functional
UO-31 = assay: Cytotoxicity against human UO31 cells after 48 hrs by sulforhodamine B assay; assay type: functional; conditions: UO-31, 48 h
SK-MEL-28 = assay: Cytotoxicity against human SK-MEL-28 cells after 48 hrs by sulforhodamine B assay; assay type: functional; conditions: SK-MEL-28, 48 h
EKVX = assay: Cytotoxicity against human EKVX cells after 48 hrs by sulforhodamine B assay; assay type: functional
NCI-H322M = assay: Cytotoxicity against human NCI-H322M cells after 48 hrs by sulforhodamine B assay; assay type: functional
HCT-116 = assay: Cytotoxicity against human HCT116 cells after 48 hrs by sulforhodamine B assay; assay type: functional; conditions: HCT-116, 48 h
MDA-MB-468 = assay: Cytotoxicity against human MDA-MB-468 cells after 48 hrs by sulforhodamine B assay; assay type: functional; conditions: MDA-MB-468, 48 h
OVCAR-4 = assay: Cytotoxicity against human OVCAR4 cells after 48 hrs by sulforhodamine B assay; assay type: functional; conditions: OVCAR-4, 48 h
SF-268 = assay: Cytotoxicity against human SF268 cells after 48 hrs by sulforhodamine B assay; assay type: functional; conditions: SF-268, 48 h
K562 = assay: Cytotoxicity against human K562 cells after 48 hrs by sulforhodamine B assay; assay type: functional; conditions: K562, 48 h
MDA-MB-231 = assay: Cytotoxicity against human MDA-MB-231/ATCC cells after 48 hrs by sulforhodamine B assay; assay type: functional; conditions: MDA-MB-231, 48 h
HCC 2998 = assay: Cytotoxicity against human HCC2998 cells after 48 hrs by sulforhodamine B assay; assay type: functional; conditions: HCC 2998, 48 h
COLO 205 = assay: Cytotoxicity against human COLO205 cells after 48 hrs by sulforhodamine B assay; assay type: functional; conditions: COLO 205, 48 h
HCT-15 = assay: Cytotoxicity against human HCT15 cells after 48 hrs by sulforhodamine B assay; assay type: functional; conditions: HCT-15, 48 h
HL-60(TB) = assay: Cytotoxicity against human HL-60(TB) cells after 48 hrs by sulforhodamine B assay; assay type: functional; conditions: HL-60, 48 h
Hs-578T = assay: Cytotoxicity against human HS578T cells after 48 hrs by sulforhodamine B assay; assay type: functional
SK-MEL-2 = assay: Cytotoxicity against human SK-MEL-2 cells after 48 hrs by sulforhodamine B assay; assay type: functional; conditions: SK-MEL-2, 48 h
NCI-H522 = assay: Cytotoxicity against human NCI-H522 cells after 48 hrs by sulforhodamine B assay; assay type: functional; conditions: NCI-H522, 48 h
A549 [1] = assay: Cytotoxicity against human A549/ATCC cells after 48 hrs by sulforhodamine B assay; assay type: functional; conditions: A549, 48 h
NCI-H460 = assay: Cytotoxicity against human NCI-H460 cells after 48 hrs by sulforhodamine B assay; assay type: functional; conditions: NCI-H460, 48 h
[2] = Inhibition of bovine brain tubulin polymerization after 30 mins by turbidimetry analysis; design: species or system Bos taurus
Method in brief: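 Lyophilized bovine brain tubulin (97%) reconstituted to 5 mg/mL in 80 mM PIPES pH 6.9, 2 mM MgCl₂, 0.5 mM EGTA, 1.0 mM GTP and 5% glycerol. Compound in DMSO was added to this solution in a quartz cuvette at 0 °C. Assembly was followed as the rise in absorbance at 340 nm at 37 °C. IC₅₀ is the molar concentration halving the extent of assembly after 30 min.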

CAKI-1 = assay: Cytotoxicity against human Caki1 cells after 48 hrs by sulforhodamine B assay; assay type: functional; conditions: CAKI-1, 48 h
KM12 = assay: Cytotoxicity against human KM12 cells after 48 hrs by sulforhodamine B assay; assay type: functional; conditions: KM12, 48 h
SF-539 = assay: Cytotoxicity against human SF539 cells after 48 hrs by sulforhodamine B assay; assay type: functional; conditions: SF-539, 48 h
MCF7 = assay: Cytotoxicity against human MCF7 cells after 48 hrs by sulforhodamine B assay; assay type: functional; conditions: MCF7, 48 h
SF-295 = assay: Cytotoxicity against human SF295 cells after 48 hrs by sulforhodamine B assay; assay type: functional; conditions: SF-295, 48 h
NCI/ADR-RES = assay: Cytotoxicity against human NCI/ADR-RES cells after 48 hrs by sulforhodamine B assay; assay type: functional
HL-60 = assay: Cytotoxicity against human HL60 cells after 48 hrs by sulforhodamine B assay; assay type: functional; conditions: HL-60, 48 h
HT-29 = assay: Cytotoxicity against human HT29 cells after 48 hrs by sulforhodamine B assay; assay type: functional; conditions: HT-29, 48 h
A549 [3] = assay: Cytotoxicity against human A549 cells after 48 hrs by sulforhodamine B assay; assay type: functional; conditions: A549, 48 h

Row | SMILES | GI50 (OVCAR-5) [nM] | GI50 (MDA-MB-435) [nM] | GI50 (RXF 393) [nM] | GI50 (OVCAR-3) [nM] | GI50 (DU-145) [nM] | GI50 (M14) [nM] | GI50 (UACC-62) [nM] | GI50 (SN12C) [nM] | GI50 (SK-OV-3) [nM] | GI50 (A498) [nM] | GI50 (CCRF-CEM) [nM] | GI50 (UO-31) [nM] | GI50 (SK-MEL-28) [nM] | GI50 (EKVX) [nM] | GI50 (NCI-H322M) [nM] | GI50 (HCT-116) [nM] | IC50 [2] [nM] | GI50 (MCF7) [nM] | GI50 (SF-295) [nM] | GI50 (HT-29) [nM] | further results
1 | COc1cc(C(=O)c2ccc(OC)c(O)c2OC)cc(OC)c1O | 4920 | 282 | 755 | 363 | 818 | 455 | 5010 | 13700 | 912 | 1700 | 896 | 16600 | 100000 | 4760 | 4990 | 1410 | 14900 | 1010 | 1400 |  | GI50 (MDA-MB-468): 864 nM; GI50 (OVCAR-4): 100000 nM; GI50 (SF-268): 4250 nM; GI50 (K562): 153 nM; GI50 (MDA-MB-231): 2160 nM; GI50 (HCC 2998): 2890 nM; GI50 (COLO 205): 4830 nM; GI50 (HCT-15): 611 nM; GI50 (HL-60(TB)): 364 nM; GI50 (Hs-578T): 358 nM; GI50 (SK-MEL-2): 100000 nM; GI50 (NCI-H522): 290 nM; GI50 (A549 [1]): 3470 nM; GI50 (NCI-H460): 1970 nM; GI50 (CAKI-1): 1900 nM; GI50 (KM12): 409 nM; GI50 (SF-539): 611 nM; GI50 (NCI/ADR-RES): 515 nM
2 | COc1ccc(C(=O)c2cc(OC)c(OC)c(OC)c2)c(OC)c1NC(C)=O |  |  |  | 3300 | 292 |  |  |  |  | 85.5 |  |  |  |  |  |  | > 50000 | 9600 | 293 | 4330 | GI50 (HL-60): 3530 nM; GI50 (A549 [3]): 4620 nM
3 | COc1ccc(C(=O)c2cc(OC)c(OC)c(OC)c2)c(N)c1 |  |  |  |  | 36 |  |  |  |  |  |  |  |  |  |  |  | 400 | 23 |  | 42 | 
4 | COc1ccc(/C=C/c2cc(OC)c(OC)c(OC)c2)c(O)c1O |  |  |  |  | 512 |  |  |  |  |  |  |  |  |  |  |  | 1900 |  |  |  | 
5 | COc1ccc(C(=O)c2cc(OC)c(OC)c(OC)c2)c(O)c1O [HYDROXYPHENSTATIN] |  |  |  |  | 144 |  |  |  |  |  |  |  |  |  |  |  | 800 |  | 120 |  | 
6 | COc1cc(C(=O)c2ccc3c(c2)oc(=O)n3S(C)(=O)=O)cc(OC)c1OC | 5770 | 289 | 4630 | 1560 | 3040 | 1360 | 5300 | 7790 | 2840 | 3110 | 3350 | 6810 | 11300 | 4580 | 5380 | 2310 | > 100000 | 4430 | 1610 |  | GI50 (MDA-MB-468): 2820 nM; GI50 (OVCAR-4): 22300 nM; GI50 (SF-268): 7950 nM; GI50 (K562): 588 nM; GI50 (MDA-MB-231): 4850 nM; GI50 (HCC 2998): 6750 nM; GI50 (COLO 205): 2500 nM; GI50 (HCT-15): 2000 nM; GI50 (HL-60(TB)): 2520 nM; GI50 (Hs-578T): 3160 nM; GI50 (SK-MEL-2): 5110 nM; GI50 (NCI-H522): 2340 nM; GI50 (A549 [1]): 4680 nM; GI50 (NCI-H460): 2640 nM; GI50 (CAKI-1): 2640 nM; GI50 (KM12): 1150 nM; GI50 (SF-539): 2360 nM; GI50 (NCI/ADR-RES): 2030 nM
7 | COc1ccc(C(=O)c2cc(OC)c(OC)c(OC)c2)c(OC)c1N |  | < 10000 |  | 20.2 | 27.4 |  |  |  |  | 22.1 |  |  |  |  |  |  | 10000 | 10.6 | 19.9 | 32.3 | GI50 (HL-60): 33.1 nM; GI50 (A549 [3]): 39 nM
8 | COc1ccc(C(=O)c2cc(OC)c(OC)c(OC)c2)cc1N |  |  |  |  |  |  |  |  |  |  |  |  |  |  |  |  | 1500 |  |  | 33 | GI50 (HL-60): 30 nM; GI50 (A549 [3]): 57 nM
9 | COc1ccc(C(=O)c2cc(OC)c(O)c(OC)c2)cc1OC | 12900 | 273 | 1880 | 2330 | 4490 | 902 | 8410 | 6680 | 2200 | 3360 | 4050 | 2160 | 9460 | > 100000 | 3440 | 2500 | > 100000 | 433 | 2080 |  | GI50 (MDA-MB-468): 1970 nM; GI50 (OVCAR-4): > 100000 nM; GI50 (K562): 666 nM; GI50 (MDA-MB-231): 4790 nM; GI50 (COLO 205): 14200 nM; GI50 (HCT-15): 2070 nM; GI50 (HL-60(TB)): 1250 nM; GI50 (Hs-578T): 4920 nM; GI50 (SK-MEL-2): 5290 nM; GI50 (NCI-H522): 3640 nM; GI50 (A549 [1]): 59100 nM; GI50 (NCI-H460): 3440 nM; GI50 (CAKI-1): 3010 nM; GI50 (KM12): 1090 nM; GI50 (SF-539): 2960 nM; GI50 (NCI/ADR-RES): 854 nM
